EWS-Fli block: EWS/Fli-driven NR0B1 reporter inhibitors, primary screen, A673 cells, NR0B1 luciferase, luminescence, MLPCN library | inhibition, % at 12.6 µM | actives 0.67% (n = 350,000) | viability-normalised | AID 651661, 2012;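 active = mean inhibition of at least 50% after viability correction, with every replicate also passing that limit; inconclusive = mean reaches 50% but only one of two replicates passes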;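 also: firefly luciferase signal divided by Alamar Blue viability fluorescence both relative to DMSO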
PGC1a acetyl inh: inhibitors of PGC1a acetylation signal, primary screen, cell-based, U2OS, AlphaScreen, inhibitor mode; AlphaScreen anti-acetyl-lysine; with virally co-expressed GCN5 acetyltransferase; inhibition, % at 15.6 µM; actives 0.17% (n = 350,000); AID 651687, 2012;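 active = every replicate shows inhibition of at least 40%; inconclusive = mean inhibition at least 40% but some replicate below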;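 also: 0% = neutral control wells and 100% = positive control wells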
AF4-AF9 inh: inhibitors of AF4 peptide binding to AF9, primary screen, biochemical, AlphaScreen, biotin-AF4 peptide, FLAG-AF9, single point; Protein AF-9 (Homo sapiens), P42568; inhibition, % at 10 µM; actives 0.47% (n = 350,000);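 active = every replicate reaching a set inhibition limit, whatever the replicate mean, cut at about 25% in these data; inconclusive = mean inhibition reaches that limit but some replicates miss it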;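 also: 0% = plate neutral control median and 100% = total signal loss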
Target sequence (P42568 whole entry, looked up): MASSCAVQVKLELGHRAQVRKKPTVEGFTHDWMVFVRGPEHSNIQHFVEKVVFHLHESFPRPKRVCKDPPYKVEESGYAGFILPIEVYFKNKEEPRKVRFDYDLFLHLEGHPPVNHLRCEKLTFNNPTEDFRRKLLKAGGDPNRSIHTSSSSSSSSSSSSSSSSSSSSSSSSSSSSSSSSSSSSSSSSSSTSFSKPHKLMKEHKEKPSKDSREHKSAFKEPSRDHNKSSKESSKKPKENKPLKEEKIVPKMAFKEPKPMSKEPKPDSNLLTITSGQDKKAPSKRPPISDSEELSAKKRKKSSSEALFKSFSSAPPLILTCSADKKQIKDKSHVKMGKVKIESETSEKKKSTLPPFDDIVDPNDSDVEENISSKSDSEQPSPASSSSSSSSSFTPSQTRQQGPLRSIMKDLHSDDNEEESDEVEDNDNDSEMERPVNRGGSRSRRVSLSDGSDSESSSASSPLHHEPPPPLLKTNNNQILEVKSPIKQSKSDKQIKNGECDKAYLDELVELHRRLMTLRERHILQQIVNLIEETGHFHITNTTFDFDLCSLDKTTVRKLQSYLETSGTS
INS-1E GSIS act: GLuc luminescence reporter in INS-1E cells, primary screen for activators of glucose-dependent secretion of insulin; INS-1E GLuc reporter insulin secretion, 2-3 h; activation, % at 16.6 µM; actives 0.61% (n = 370,000);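 active = lowest replicate activation of at least 40%, so every replicate reaches that level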;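 also: 0% = median of neutral control wells and 100% = median of IBMX positive control wells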
XiGFP reactiv: activators of inactive X chromosome reactivation, primary screen, imaging, XiGFP fibroblasts, GFP high-content imaging, set 2; XiGFP mouse fibroblasts, % GFP-positive cells imaging, 3 d; cells co-treated with 5-aza-dC sensitizer; scaled so ellipticine positive control = 100%; activation, % at 7.58 µM; actives 0.055% (n = 360,000);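 active = mean normalized replicate activation at least 10% and every replicate at or above 10%; inconclusive = only one of the two criteria met; inactive = mean below 10% and not all replicates reach 10%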;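 also: 0% = median of on-plate neutral control wells and 100% = ellipticine 6 µM median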
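Material: XiGFP fibroblasts, SV40-immortalized. Buffer or medium: DMEM plus 5-aza-dC sensitizer. Compound: single concentration per compound, delivered by pin transfer. Times: 3 days compound exposure. Controls: ellipticine 6 µM.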
PAX8 inh HTS: inhibitors of PAX8-driven TPO luciferase reporter, primary screen, RMG-I cells, single concentration; SteadyGlo, 24 h; actives 1.2% (n = 360,000); inhibition, % at 12.6 µM;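 active = mean replicate inhibition at least 60% with every replicate also reaching 60%; inconclusive = only one of the two criteria is met; inactive = mean below 60% and not all replicates reaching 60%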;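 also: luciferase light reporting Pax8 driven TPO promoter activity; plate controls were median of neutral control wells for no effect and mitoxantrone controls for full effect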
Numbers without * were called inactive; ? = inconclusive; . = no result shown. Only some compounds are listed: those with a hit (about 2.1% of all), similar ones and a draw of the others.

SMILES | EWS-Fli block | PGC1a acetyl inh | AF4-AF9 inh | INS-1E GSIS act | XiGFP reactiv | PAX8 inh HTS
Cn1c(CCN2CCCCC2)nc2cc(NS(=O)(=O)c3ccccc3)ccc21 | . | -64 | . | 10 | . | .
CC(C)Oc1cccc(C(=O)C2CCCN(C(=O)CCc3cnn(C)c3)C2)c1 (centres undefined) | . | -15 | -1 | 55* | 0 | -80
O=C(c1cccs1)N(Cc1ccc(Cl)cc1)C1CCS(=O)(=O)C1 (centres undefined) | -2 | -17 | -1 | 48* | 0 | 5
COc1ccc2c3c([nH]c2c1)[C@@H](CO)N(C(=O)c1cccc(F)c1)CC31CCN(S(=O)(=O)c2cccs2)CC1 | -17 | -12 | . | 4 | 0 | .
CCN(CC)CC(O)Cn1c(C)c(-c2ccccc2)c2cc([N+](=O)[O-])ccc21 (centres undefined) | 24 | -7 | 37* | -26 | 0 | -8
C[C@@H]1CCCCO[C@@H](CN(C)S(=O)(=O)c2ccc(F)cc2)[C@H](C)CN([C@@H](C)CO)C(=O)c2cc(NS(=O)(=O)c3ccccc3)ccc2O1 | -8 | -15 | 2 | -23 | 0 | -9
CCOC(=O)c1ccccc1NC(=O)CN(c1ccccc1OC)S(C)(=O)=O | . | 4 | . | 62* | . | .
COc1ccccc1N(CC(=O)NCC1CCCO1)C(=O)CNS(=O)(=O)c1ccc(Cl)cc1 (centres undefined) | 4 | -3 | -6 | 42* | 0 | 1
COc1ccc(NC(=O)COc2ccc(C(=O)NC3CCCc4ccccc43)cc2OC)cc1 (centres undefined) | . | . | . | 176* | 0 | 0
O=C(Nc1cccnc1)Nc1cccc(F)c1 | -39 | . | 1 | -17 | 0 | -19
C[C@H](CO)N1C[C@H](C)[C@H](CN(C)S(=O)(=O)c2cccs2)Oc2c(NC(=O)c3nc4ccccc4s3)cccc2C1=O | 9 | -7 | 3 | 2 | -1 | .
O=C(C[C@@H]1CC[C@H]2[C@@H](COC[C@H](O)CN2C(=O)Nc2cc(Cl)cc(Cl)c2)O1)N1CCOCC1 | -4 | -8 | -4 | -15 | 0 | 5
COc1ccc(C(=O)Nc2ccccc2C(=O)Nc2ccncc2)cc1 | . | -3 | 1 | 45* | 0 | -89
C[C@@H]1CCCCO[C@H](CN(C)CC2CC2)[C@@H](C)CN([C@@H](C)CO)C(=O)c2cc(NS(=O)(=O)c3cccs3)ccc2O1 | -3 | 9 | . | 8 | 0 | -24
CCOC(=O)c1sc2nc(-c3ccccc3)ccc2c1N | . | . | . | 76* | 0 | -201
COc1ccc(CCNC(=O)Cc2ccc3c(c2)OCO3)cc1OC | . | 16 | . | 102* | 0 | 17
OC[C@@H]1CC[C@@H]2O[C@H](CCc3ccc(-c4ccccc4)cc3)[C@H](n3cc(-c4ccccc4)nn3)C[C@@H]2O1 | 4 | 5 | -2 | . | . | 9
Cc1ccccc1/C=C/c1cc[n+](C)cc1 | -7 | -11 | 2 | -2 | 0 | 5
CC(C)(C)c1ccccc1NC(=O)c1ccc2c(c1)SC1=NS(=O)(=O)CCN12 | 6 | -1 | -2 | 38 | 0 | 16
C=CC(=O)Nc1cccc(Oc2nc(Nc3ccc(N4CCN(C)CC4)cc3OC)ncc2Cl)c1 | 14 | . | 63* | 133 | 0 | 14
CCOc1ccc(NC(=O)Nc2cc(C)ccc2F)cc1 | . | -4 | . | . | . | .
O=C(C[C@@H]1CC[C@H]2[C@@H](COC[C@@H](O)CN2C(=O)Nc2ccc(F)cc2)O1)NCCCN1CCOCC1 | -5 | 9 | 31* | -2 | 0 | -30
C[C@@H]1COC(=O)[C@H](Cc2ccc(F)cc2)CC/C=C/C[C@@H](CC(=O)N[C@@H](CO)Cc2ccccc2)C(=O)N1 | -20 | . | -1 | -3 | 0 | 5
CCCC#Cc1ccc2c(c1)O[C@@H](CN(C)C(=O)NC(C)C)[C@@H](C)CN([C@H](C)CO)S2(=O)=O | -4 | 0 | 1 | 0 | -1 | .
COc1ccc(-c2ccc3c(c2)[C@@H]2[C@@H](CCN2C(=O)NC2CCCC2)[C@H](CO)N3C)cc1 | 8 | 10 | 36* | -28 | 0 | 1
SMILES | EWS-Fli block | PGC1a acetyl inh | AF4-AF9 inh | INS-1E GSIS act | XiGFP reactiv | PAX8 inh HTS
N#C[C@H]1[C@@H](c2ccc(C#CC3CCCCC3)cc2)[C@@H](CO)N1C(=O)Cc1ccccn1 | -16 | -6 | 1 | . | . | 61*
CN(C)CCCN(C(=O)c1ccc2ccccc2c1)c1nc2cc3c(cc2s1)OCO3 | . | -8 | 33* | -41 | 0 | 10
CCC(C)C(NC(N)=O)C(=O)Nc1ccc(OCc2ccccc2)cc1 (centres undefined) | -24 | 12 | 6 | 9 | 0 | -22
O=C(Oc1ccc2c(c1)OCO2)c1cc2c(s1)CCC2 | . | 22 | . | 46* | . | 58
CN1C(=O)c2cc(NC(=O)Nc3ccc(F)cc3)ccc2OC[C@H]2O[C@@H](CC(=O)NC3CCC3)CC[C@H]21 | -4 | 0 | 2 | -2 | 0 | 62*
COc1ccc2c3c(n(C)c2c1)[C@@H](CO)N(C(=O)c1ccccc1)CC31CN(C(=O)c2ccccc2)C1 | -11 | . | 0 | -21 | 0 | .
O=C(COC(=O)c1c2c(nc3ccccc13)/C(=C\c1cccs1)CCC2)Nc1ccccc1 | -16 | . | 5 | 8 | 0 | 86*
COc1ccc(C(=O)O/N=C(\N)c2ccccn2)cc1 | 44 | -12 | -3 | -7 | 0 | 121*
Cc1ccc(-n2cc(-c3ccccc3)c3c(N4CCOCC4)ncnc32)cc1 | -4 | . | 6 | -7 | 0 | 20
C[C@@H]1CCCCO[C@H](CN(C)Cc2ccc(Cl)c(Cl)c2)[C@@H](C)CN([C@H](C)CO)C(=O)c2cc(NS(=O)(=O)c3ccc(F)cc3)ccc2O1 | -4 | -10 | -14 | 1 | 0 | 21
O=c1cc(-c2ccccc2)[nH]c2cc(Cl)ccc12 | 59* | . | -3 | . | 0 | 15
